Data from publication PMC9057764 (RSC Advances, 2020).
“Also recorded” adds a separate entry of the source. Read-outs that look alike come from different tables or passages of the source.

Legend:
[1] = system: HL-60 (TB); test: cells; details: Homo sapiens; for GI50: HL-60
[2] = system: COLO 205; test: NCI five-dose screen, colon cancer; format: cell-based; details: Homo sapiens; for GI50: COLO 205; for CC50: COLO 205, read-out: LC50
Outline: (§1)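 This was the NCI five-dose screen on the 60-cell-line human cancer panel, covering nine tumour types. It was given to compounds that met the single-dose criteria. GI50 is the concentration giving 50% growth inhibition, TGI the concentration giving 100% growth inhibition, and LC50 the concentration giving 50% lethality. MG-MID is the mean over all cell lines tested.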

[3] = system: CCRF-CEM; test: NCI five-dose screen, leukemia; format: cell-based; details: Homo sapiens
Outline: as §1

[4] = system: RPMI-8226; test: NCI five-dose screen, leukemia; format: cell-based; details: Homo sapiens; for GI50: RPMI-8226
Outline: as §1

[5] = system: panel of 60 cell lines; test: NCI five-dose screen, whole panel; format: cell-based; details: Homo sapiens; for CC50: read-out: Median LC50 (MG-MID)
Outline: as §1

[6] = system: HCT-15; test: NCI five-dose screen, colon cancer; format: cell-based; details: Homo sapiens; for GI50: HCT-15
Outline: as §1

[7] = system: HCT-116; test: NCI five-dose screen, colon cancer; format: cell-based; details: Homo sapiens; for GI50: HCT-116
Outline: as §1

[8] = system: 60 cancer cell lines; test: NCI single dose; format: cell-based, human; details: for GI% values, range over cell lines: 10 μM, range over the leukemia and colon cancer cell lines of Table 2; for inhibition at 10 µM: Homo sapiens, read-out: Mean percent growth inhibition (MPGI)
Outline: (§2)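 This was the NCI primary screen: test compound at one concentration of 10 μM against the 60-cell-line human cancer panel, covering leukemia, NSCLC, melanoma, colon, CNS, ovarian, renal, prostate and breast lines. The read-out was percent growth inhibition for each cell line. Compounds meeting the threshold went on to the five-dose screen.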

[9] = system: HCC-2998; test: NCI five-dose screen, colon cancer; format: cell-based; details: Homo sapiens; for GI50: HCC 2998; for CC50: HCC 2998, read-out: LC50
Outline: as §1

[10] = system: KM12; test: NCI five-dose screen, colon cancer; format: cell-based; details: Homo sapiens; for GI50: KM12
Outline: as §1

[11] = system: SW-620; test: NCI five-dose screen, colon cancer; format: cell-based; details: Homo sapiens; for GI50: SW-620
Outline: as §1

[12] = system: K-562; test: NCI five-dose screen, leukemia; format: cell-based; details: Homo sapiens, K562
Outline: as §1

[13] = system: p53; test: Gene expression by real time PCR in HepG2; format: cell-based; details: Homo sapiens, HepG2, 8 h, read-out: p53 expression, fold induction from untreated cells
Outline: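 HepG2 cells treated with test compound; p53 transcript measured within a panel that also covered cdk1, caspase 3, topoII and txnrd1, and expressed relative to untreated cells. Values given as mean ± SEM of two independent experiments, with significance set at p < 0.05 versus untreated cells.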

[14] = system: SR; test: NCI single dose; format: cell-based; details: Homo sapiens, read-out: percent growth inhibition
Outline: as §2

[15] = system: SR; test: NCI five-dose screen, leukemia; format: cell-based; details: Homo sapiens
Outline: as §1

[16] = system: human normal fibroblasts (WI-38); test: Cytotoxicity in normal cells; format: cell-based; details: SI = WI-38 IC50/median GI50
Outline: (§3)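 Normal human WI-38 fibroblasts were exposed to a concentration series of test compound, with doxorubicin as positive control and three wells per concentration. IC50 came from dose–response curves averaged over two parallel experiments and is given as mean ± SEM versus untreated cells. Selectivity index = WI-38 IC50 / median GI50 from the NCI cancer panel.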

[17] = Cytotoxicity in normal cells; format: cell-based, human; details: human, WI-38 normal fibroblasts
Outline: as §3

[18] = system: MOLT-4; test: NCI five-dose screen, leukemia; format: cell-based; details: Homo sapiens
Outline: as §1

[19] = system: HT29; test: NCI five-dose screen, colon cancer; format: cell-based; details: Homo sapiens, HT-29
Outline: as §1

[20] = system: HT29; test: NCI single dose; format: cell-based; details: Homo sapiens, HT-29, read-out: percent growth inhibition
Outline: as §2

[21] = system: cyclin-dependent kinase 1 (cdk1); test: Gene expression by real time PCR in HepG2; format: cell-based; details: HepG2, approximate value in text
[22] = system: p38 mitogen-activated protein kinase (MAPK); test: MAPK concentration in HepG2 cells, sandwich ELISA; format: cell-based; details: HepG2, IC50 concentrations, 8 hours, ELISA (Fig. 5C)
Outline: (§4)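 HepG2 cells were treated with test compound, with doxorubicin as reference. Cellular p38 MAPK and Topo II protein concentrations were then measured with commercial sandwich ELISA kits. Each compound had three wells, and the experiment was run twice. Values are mean ± SEM, with significance tested against untreated cells.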

[23] = system: topoisomerase II (Topo II); test: Topo II concentration in HepG2 cells, sandwich ELISA; format: cell-based; details: HepG2, IC50 concentrations, 8 hours, ELISA (Fig. 5A)
Outline: as §4

[24] = system: cleaved caspase-3; test: Active cleaved caspase 3 activity in HepG2 cells; format: cell-based; details: for effect on activity of cleaved active caspase 3: HepG2 (Fig. 5B)
[25] = system: topoisomerase II (topoII); test: Gene expression by real time PCR in HepG2; format: cell-based; details: HepG2, approximate value in text
[26] = system: HCC-2998; test: NCI single dose; format: cell-based; details: Homo sapiens, HCC 2998, read-out: percent growth inhibition
Outline: as §2

[27] = system: HCT-15; test: NCI single dose; format: cell-based; details: Homo sapiens, HCT-15, read-out: percent growth inhibition
Outline: as §2

[28] = system: HCT-116; test: NCI single dose; format: cell-based; details: Homo sapiens, HCT-116, read-out: percent growth inhibition
Outline: as §2

[29] = system: SW-620; test: NCI single dose; format: cell-based; details: Homo sapiens, SW-620, read-out: percent growth inhibition
Outline: as §2

[30] = system: K-562; test: NCI single dose; format: cell-based; details: Homo sapiens, K562, read-out: percent growth inhibition
Outline: as §2

[31] = system: CCRF-CEM; test: NCI single dose; format: cell-based; details: Homo sapiens, read-out: percent growth inhibition
Outline: as §2

[32] = system: KM12; test: NCI single dose; format: cell-based; details: Homo sapiens, KM12, read-out: percent growth inhibition
Outline: as §2

[33] = system: MOLT-4; test: NCI single dose; format: cell-based; details: Homo sapiens, MOLT-4, read-out: percent growth inhibition
Outline: as §2

## COc1ccc(-c2ccc(-c3ccc(C(=N)N)nc3)s2)cc1.Cl [Compound 4a, 5-[5-(4-Methoxyphenyl)thiophen-2-yl]picolinamidine hydrochloride salt]
[1]
  GI50: 1780 nM
[2]
  GI50: 1890 nM
  CC50: 8.13 µM
[3]
  GI50: 1430 nM
[4]
  GI50: 2130 nM
[5]; read-out: Median GI50 (MG-MID)
  GI50: 1620 nM
[5]
  CC50: 8.12 µM
[6]
  GI50: 1270 nM
[6]; HCT-15, read-out: LC50
  CC50: 5.71 µM
[7]
  GI50: 1620 nM
[8]
  GI% values, range over cell lines: −7.17 to −86.03%
  inhibition at 10 µM: -28.8%
[9]
  GI50: 1820 nM
  CC50: 6.38 µM
[10]
  GI50: 1810 nM
[10]; KM12, read-out: LC50
  CC50: 6.03 µM
[11]
  GI50: 430 nM
[11]; SW-620, read-out: LC50
  CC50: 4.98 µM
[12]
  GI50: 1090 nM
[13]
  fold induction at 0.1 µM: 1.19 ± 0.43
[14]
  inhibition at 10 µM: 99.7%
[15]
  GI50: 340 nM
[16]
  selectivity index (SI): 13.0
[17]
  IC50 at 48 h: 21.1 ± 3.1 µM
[18]
  GI50: 1900 nM
[19]
  GI50: 880 nM

## COc1ccc(-c2ccc(-c3ccc(C(=N)N)nc3)s2)cc1Cl.Cl [Compound 4b, 5-[5-(3-Chloro-4-methoxyphenyl)thiophen-2-yl]picolinamidine hydrochloride salt]
[20]
  inhibition at 10 µM: 97.5%
[1]
  GI50: 1660 nM
[21]
  magnitude of downregulation of cdk1 expression: ~50%
[22]
  effect on concentration of MAPK protein: significant reduction
[2]
  GI50: 1940 nM
[23]
  effect on concentration of Topo II protein: significant reduction; also recorded: significantly downregulate
[3]
  GI50: 1180 nM
[4]
  GI50: 2250 nM
[5]; read-out: Median GI50 (MG-MID)
  GI50: 1730 nM
[5]
  CC50: 8.31 µM
[6]
  GI50: 1570 nM
[7]
  GI50: 1820 nM
[24]
  effect on activity of cleaved active caspase 3: devoid of any effect
[25]
  magnitude of downregulation of topoII expression: ~50%
[8]
  GI% values, range over cell lines: −7.17 to −86.03%
  inhibition at 10 µM: -19.9%
[9]
  GI50: 1860 nM
[10]
  GI50: 1810 nM
[11]
  GI50: 1790 nM
[12]
  GI50: 900 nM
[13]
  fold induction at 0.1 µM: 1.03 ± 0.08
[15]
  GI50: 580 nM
[16]
  selectivity index (SI): 13.7
[17]
  IC50 at 48 h: 23.7 ± 2.5 µM
[18]
  GI50: 1720 nM
[19]
  GI50: 1350 nM

## COc1cc(-c2ccc(-c3ccc(C(=N)N)nc3)s2)cc(OC)c1OC.Cl [Compound 4c, 5-[5-(3,4,5-Trimethoxyphenyl)thiophen-2-yl]picolinamidine hydrochloride salt]
[20]
  inhibition at 10 µM: 85.8%
[1]
  GI50: 1870 nM
[1]; HL-60, read-out: LC50
  CC50: 9.44 µM
[21]
  magnitude of downregulation of cdk1 expression: ~70%
[22]
  effect on concentration of MAPK protein: significant reduction
[2]
  GI50: 1600 nM
  CC50: 6.66 µM
[23]
  effect on concentration of Topo II protein: significant reduction; also recorded: significantly downregulate
[3]
  GI50: 2490 nM
[4]
  GI50: 1670 nM
[4]; RPMI-8226, read-out: LC50
  CC50: 9.4 µM
[5]; read-out: GI50, range over cell lines
  GI50: 1370 to 2780 nM
[5]; read-out: Median GI50 (MG-MID)
  GI50: 2390 nM
[5]
  CC50: 19.5 µM
[26]
  inhibition at 10 µM: 87.9%
[6]
  GI50: 2180 nM
[7]
  GI50: 1470 nM
[7]; HCT-116, read-out: LC50
  CC50: 5.6 µM
[24]
  effect on activity of cleaved active caspase 3: devoid of any effect
[24]; HepG2, did not achieve statistical significance (Fig. 5B)
  increase in cleaved caspase 3 enzyme activity: ~60%
[27]
  inhibition at 10 µM: 78.6%
[25]
  magnitude of downregulation of topoII expression: ~70%
[8]
  GI% values, range over cell lines: 50.93 to 99.05%
  inhibition at 10 µM: 52.6%
[9]
  GI50: 2000 nM
  CC50: 7.61 µM
[10]
  GI50: 2780 nM
[28]
  inhibition at 10 µM: 99%
[29]
  inhibition at 10 µM: 70.8%
[11]
  GI50: 2090 nM
[12]
  GI50: 1390 nM
[30]
  inhibition at 10 µM: 94.4%
[13]
  fold induction at 0.1 µM: 1.18 ± 0.1
[14]
  inhibition at 10 µM: 93.7%
[15]
  GI50: 2480 nM
[16]
  selectivity index (SI): 21.5
[17]
  IC50 at 48 h: 51.3 ± 9 µM
[18]
  GI50: 2530 nM
[31]
  inhibition at 10 µM: 89.1%
[32]
  inhibition at 10 µM: 50.9%
[19]
  GI50: 1370 nM
[33]
  inhibition at 10 µM: 76.2%

## COc1cccc2c1C(=O)c1c(O)c3c(c(O)c1C2=O)C[C@@](O)(C(=O)CO)C[C@@H]3O[C@H]1C[C@H](N)[C@H](O)[C@H](C)O1 [Dox, Doxorubicin, reference compound]
[23]
  effect on concentration of Topo II protein: significantly downregulate
[13]
  fold induction at 0.1 µM: 3.14 ± 0.81
[17]
  IC50 at 48 h: 2.9 ± 0.8 µM
